Laboratory results as given in ChEMBL document CHEMBL1667819, “Aminopyridinecarboxamide-based inhaled IKK-2 inhibitors for asthma and COPD: Structure-activity relationship” (Bioorg Med Chem, 2011).

Tests used:
[1] = target: T1, Inhibitor of nuclear factor kappa-B kinase subunit beta (Homo sapiens, UniProt O14920); assay: Inhibition of human recombinant IKK2
T1 sequence (O14920 whole entry): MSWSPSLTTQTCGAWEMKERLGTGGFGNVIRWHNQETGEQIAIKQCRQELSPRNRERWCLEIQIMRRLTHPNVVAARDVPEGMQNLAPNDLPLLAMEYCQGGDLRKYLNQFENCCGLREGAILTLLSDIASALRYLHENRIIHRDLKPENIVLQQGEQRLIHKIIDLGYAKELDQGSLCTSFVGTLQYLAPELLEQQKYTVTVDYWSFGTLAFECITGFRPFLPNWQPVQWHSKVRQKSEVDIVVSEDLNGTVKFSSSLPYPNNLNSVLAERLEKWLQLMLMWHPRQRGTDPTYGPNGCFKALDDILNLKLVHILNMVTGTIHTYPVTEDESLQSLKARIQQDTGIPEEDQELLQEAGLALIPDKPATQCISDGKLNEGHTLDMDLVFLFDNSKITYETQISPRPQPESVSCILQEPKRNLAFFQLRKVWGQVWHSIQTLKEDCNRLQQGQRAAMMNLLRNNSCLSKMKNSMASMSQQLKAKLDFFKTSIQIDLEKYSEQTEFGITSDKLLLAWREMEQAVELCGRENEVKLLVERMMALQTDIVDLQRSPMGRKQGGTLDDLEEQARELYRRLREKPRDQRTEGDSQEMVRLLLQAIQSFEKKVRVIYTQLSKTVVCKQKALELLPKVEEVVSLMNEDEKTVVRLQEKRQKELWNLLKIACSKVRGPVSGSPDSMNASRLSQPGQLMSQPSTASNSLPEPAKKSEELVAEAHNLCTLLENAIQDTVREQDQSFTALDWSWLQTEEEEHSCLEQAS

[2] = tested on: PBMC; assay: Inhibition of LPS-stimulated TNFalpha release in human PBMC; format: functional, cell-based
Summary of the method: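 PBMC were Ficoll-isolated from heparinized blood of healthy donors and plated at 2.5 × 10⁵ cells/well in RPMI 1640 with 5% FBS and penicillin–streptomycin. Cells were preincubated with compound for 1 h, then stimulated with LPS (20 ng/ml) for 16 h. Supernatant TNFα was measured by ELISA, and IC50 is the mean of ≥3 experiments.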

[3] = target: T2, Inhibitor of nuclear factor kappa-B kinase subunit beta (Homo sapiens) (UniProt O14920); assay: Binding affinity to human recombinant IKK2 assessed as half life
T2 sequence (whole entry): T1 sequence (O14920 whole entry)

[4] = target: T2, Inhibitor of nuclear factor kappa-B kinase subunit beta (Homo sapiens); assay: Binding affinity to human IKK2 in PBMC assessed as half life by cell-based assay
Summary of the method: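 Cryopreserved PBMC were thawed and plated, then exposed to compound for 1 h. Compound was removed by four spin-and-aspirate washes, and an unwashed plate served as control. Loss of inhibition after washout gave the cellular half-life.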

[5] = Half life in human liver microsomes
[6] = target: Voltage-gated inwardly rectifying potassium channel KCNH2 (Homo sapiens, UniProt Q12809); assay: Displacement of dofetilide from human ERG transfected in HEK293 cells by fluorescence polarization assay
Sequence of Voltage-gated inwardly rectifying potassium channel KCNH2 (Q12809 whole entry): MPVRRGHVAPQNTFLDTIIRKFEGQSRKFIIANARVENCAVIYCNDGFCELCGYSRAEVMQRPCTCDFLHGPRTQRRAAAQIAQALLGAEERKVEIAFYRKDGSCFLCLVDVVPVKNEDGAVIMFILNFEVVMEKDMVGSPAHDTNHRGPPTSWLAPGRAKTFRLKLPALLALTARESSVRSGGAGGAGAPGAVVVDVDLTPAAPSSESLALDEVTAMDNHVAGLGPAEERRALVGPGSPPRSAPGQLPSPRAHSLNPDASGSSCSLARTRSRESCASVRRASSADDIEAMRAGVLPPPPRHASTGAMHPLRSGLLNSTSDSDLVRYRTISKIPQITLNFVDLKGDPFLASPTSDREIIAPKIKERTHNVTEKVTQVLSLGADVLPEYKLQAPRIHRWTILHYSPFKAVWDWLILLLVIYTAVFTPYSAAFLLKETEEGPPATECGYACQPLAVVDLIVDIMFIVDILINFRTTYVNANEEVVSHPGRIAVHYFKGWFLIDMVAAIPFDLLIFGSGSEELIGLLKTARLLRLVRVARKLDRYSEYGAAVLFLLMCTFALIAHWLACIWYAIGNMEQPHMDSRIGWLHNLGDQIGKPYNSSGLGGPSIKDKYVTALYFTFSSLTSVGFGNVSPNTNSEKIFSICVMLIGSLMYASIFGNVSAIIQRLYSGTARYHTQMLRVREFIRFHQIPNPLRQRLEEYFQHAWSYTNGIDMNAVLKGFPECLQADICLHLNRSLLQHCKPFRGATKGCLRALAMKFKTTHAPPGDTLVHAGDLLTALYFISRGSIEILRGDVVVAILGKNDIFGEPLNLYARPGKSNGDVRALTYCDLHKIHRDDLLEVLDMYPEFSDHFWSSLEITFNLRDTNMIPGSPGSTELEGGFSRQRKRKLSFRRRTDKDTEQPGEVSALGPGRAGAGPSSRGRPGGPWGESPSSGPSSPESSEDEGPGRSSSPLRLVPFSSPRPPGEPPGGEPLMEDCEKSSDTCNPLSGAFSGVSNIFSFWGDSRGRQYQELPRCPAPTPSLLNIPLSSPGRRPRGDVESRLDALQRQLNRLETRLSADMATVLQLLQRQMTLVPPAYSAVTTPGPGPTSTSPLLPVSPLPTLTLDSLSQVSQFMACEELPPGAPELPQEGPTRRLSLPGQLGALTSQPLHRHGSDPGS
Summary of the method: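 Competition binding used membranes from HEK-293 cells transfected with hERG. Test compound competed with Cy3B-tagged N-desmethyl dofetilide for channel binding, with fluorescence polarization read-out. Values are given as % of effect.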

| SMILES | IC50 [1] | IC50 [2] | T1/2 [3] | T1/2 [4] | half-life ([5]; liver microsomes) | inhibition (INH) [6] | half-life ([5]; microsomes) |
| --- | --- | --- | --- | --- | --- | --- | --- |
| CCOC(=O)Cn1cc(CN2CCN(c3cc(C(=O)Nc4ccc5c(c4)-c4c(c(C(N)=O)nn4-c4ccc(F)cc4)CC5)c(Cl)cn3)CC2)cn1 | 1 nM | 6 nM | 5 h | > 4 h | 3 min | 95% |  |
| CNC(=O)Cn1cc(CN2CCN(c3cc(C(=O)Nc4ccc5c(c4)-c4c(c(C(N)=O)nn4-c4ccc(F)cc4)CC5)c(Cl)cn3)CC2)cn1 | 1.4 nM | 15 nM | 6 h | > 4 h | 13 min | 57% |  |
| COCCOCCCn1cc(CN2CCN(c3cc(C(=O)Nc4ccc5c(c4)-c4c(c(C(N)=O)nn4-c4ccc(F)cc4)CC5)c(Cl)cn3)CC2)cn1 | 6.6 nM | 21 nM | 4 h | < 4 h | 3 min | 69% |  |
| NC(=O)Cn1cc(CN2CCN(c3cc(C(=O)Nc4ccc5c(c4)-c4c(c(C(N)=O)nn4-c4ccc(F)cc4)CC5)c(Cl)cn3)CC2)cn1 | 0.9 nM | 7 nM | 5 h | < 4 h | 58 min | 38% |  |
| NC(=O)c1nn(-c2ccc(F)cc2)c2c1CCc1ccc(NC(=O)c3cc(N4CCN(Cc5cnn(CC(=O)NCCO)c5)CC4)ncc3Cl)cc1-2 | 1 nM | 9 nM | 5 h | < 4 h |  | 12% | 120 min |
| CSCCNC(=O)Cn1cc(CN2CCN(c3cc(C(=O)Nc4ccc5c(c4)-c4c(c(C(N)=O)nn4-c4ccc(F)cc4)CC5)c(Cl)cn3)CC2)cn1 | 2.5 nM | 10 nM | 4 h | 4 h | 3 min | 98% |  |
